The text below walks through data of ChEMBL document CHEMBL1135767, “Synthesis and initial evaluation for in vivo chelation of Pu(IV) of a mixed octadentate spermine-based ligand containing 4-carbamoyl-3-hydroxy-1-methyl-2(1H)-pyridinone and 6-carbamoyl-1-hydroxy-2(1H)-pyridinone” (2002).

Structures are written as SMILES. Where “and” joins values, the source holds several entries; their conditions need not be identical. Equal entries are not always repeated.

The subject of assay [1] is Mus musculus. Briefly: Removal of [238Pu] (i.v.) from mice by ligand injected orally at 3 min normally fed after iv injection from skeleton. In kind it is functional. The gist of the method:
(§1)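 Normally fed mice got iv 238Pu(IV) citrate, then ligand 30 µmol/kg by gastric tube at 3 min, in 0.14 M NaCl pH 7.4 with weight-adjusted volume. The mice were killed at 24 h, with five per cage and excreta pooled per cage. Pu was counted by liquid scintillation alpha counting and reported as %ID normalized to 100% recovery.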

The subject of assay [2] is Mus musculus. Briefly: Removal of [238Pu] (i.v.) from mice by ligand injected 30 uM/kg ip at 1 hr and orally at 3 min after iv injection from kidneys. The format is functional, Kidney. The gist of the method: (§2)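 Kidney Pu (%ID) at 24 h after iv 238Pu(IV) citrate was measured in mice given ligand 30 µmol/kg by one of two routes: ip at 1 h, or by gastric tube at 3 min to 16 h-fasted or normally fed mice. Kidneys were alpha-counted by liquid scintillation, and data were normalized to 100% recovery.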

The test system of assay [3] is Mus musculus. Briefly: Removal of [238Pu] (i.v.) from mice by ligand injected 30 uM/kg orally at 3 min normally fed after iv injection from liver tissue. In kind it is functional. The essentials: as §1
Assay [4] deals with Mus musculus. The experiment in a line: Removal of [238Pu] (i.v.) from mice by ligand injected 30 uM/kg orally at 3 min fasted after iv injection from liver tissue. In kind it is functional. The essentials: (§3)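 Mice fasted 16 h got iv 238Pu(IV) citrate, then ligand 30 µmol/kg by gastric tube at 3 min (HOPO in 0.14 M NaCl, pH 7.4; weight-adjusted volume). Chow was given at 4 h and the mice were killed at 24 h. Tissues and pooled per-cage excreta were liquid-scintillation alpha-counted and expressed as %ID normalized to 100% recovery.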

Assay [5] relates to Mus musculus. Briefly: Removal of [238Pu] (i.v.) from mice by ligand injected 30 uM/kg orally at 3 min fasted after iv injection from feces and GI contents. In kind it is functional. The essentials:
as §3

The subject of assay [6] is Mus musculus. Briefly: Removal of [238Pu] (i.v.) from mice by ligand injected 30 uM/kg intraperitoneally at 1 hr from liver tissue. In kind it is functional. The essentials:
(§4)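 238Pu(IV) citrate given iv to mice; ligand 30 µmol/kg (in 0.14 M NaCl, pH 7.4, volume scaled to body weight) injected ip at 1 h; killed at 24 h. Five mice per cage, excreta pooled per cage, chow from 4 h. Tissue and excreta Pu were counted by liquid scintillation alpha counting and given as %ID normalized to 100% recovery, mean ± SD.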

Assay [7] relates to Mus musculus. Briefly: Removal of [238Pu] (i.v.) from mice by ligand injected 30 uM/kg intraperitoneally at 1 hr from kidneys. The format is functional, Kidney. The essentials: as §4
Assay [8] relates to Mus musculus. Briefly: Removal of [238Pu] (i.v.) from mice by ligand injected 30 uM/kg orally at 3 min normally fed after iv injection from soft tissue. The format is functional. The gist of the method:
as §1

For assay [9], the system named is Mus musculus. Briefly: Removal of [238Pu] (i.v.) from mice by ligand injected 30 uM/kg intraperitoneally at 1 hr from soft tissue. In kind it is functional. The essentials: as §4
Assay [10] deals with Mus musculus. Briefly: Removal of [238Pu] (i.v.) from mice by ligand injected 30 uM/kg orally at 3 min normally fed after iv injection from feces and GI contents. The format is functional. The gist of the method: as §1
The subject of assay [11] is Mus musculus. The experiment in a line: Removal of [238Pu] (i.v.) from mice by ligand injected 30 uM/kg orally at 3 min fasted after iv injection from whole body. In kind it is functional. The gist of the method: as §3
Assay [12] concerns Mus musculus. Briefly: Removal of [238Pu] (i.v.) from mice by ligand injected 30 uM/kg intraperitoneally at 1 hr from skeleton. The format is functional. The gist of the method: as §4
In assay [13] the test system is Mus musculus. The experiment in a line: Removal of [238Pu] (i.v.) from mice by ligand injected 30 uM/kg orally at 3 min fasted after iv injection from soft tissue. The format is functional. The essentials:
as §3

In assay [14] the test system is Mus musculus. The experiment in a line: Removal of [238Pu] (i.v.) from mice by ligand injected 30 uM/kg intraperitoneally at 1 hr from whole body. The format is functional. The gist of the method: as §4
Assay [15] concerns Mus musculus. The experiment in a line: Removal of [238Pu] (i.v.) from mice by ligand injected 30 uM/kg orally at 3 min fasted after iv injection from urine excretia. The format is functional. The essentials: as §3
Assay [16] deals with Mus musculus. Briefly: Removal of [238Pu] (i.v.) from mice by ligand injected 30 uM/kg intraperitoneally at 1 hr from urine excretia. The format is functional. The gist of the method: as §4
The subject of assay [17] is Mus musculus. Briefly: Removal of [238Pu] (i.v.) from mice by ligand injected 30 uM/kg at 3 min normally fed after iv injection from urine excretia. In kind it is functional. The essentials:
as §1

In assay [18] the test system is Mus musculus. The experiment in a line: Removal of [238Pu] (i.v.) from mice by ligand injected 30 umol/kg intraperitoneally at 1 hr from skeleton. The format is functional. The essentials:
as §4

Assay [19] has as its system Mus musculus. Briefly: Removal of [238Pu] (i.v.) from mice by ligand injected 30 uM/kg ip at 1 hr from feces and GI contents. The format is functional. The gist of the method:
(§5)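 Mice received iv 238Pu(IV) citrate, then ip ligand (30 µmol/kg, 0.14 M NaCl pH 7.4) at 1 h. Feces plus GI contents were collected to 24 h kill, pooled per five-mouse cage and alpha-counted by liquid scintillation. Values are %ID normalized to total recovery. SD applies only to multiply replicated groups.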

For assay [20], the system named is Mus musculus. Briefly: Removal of [238Pu] (i.v.) from mice by ligand injected 30 uM/kg orally at 3 min fasted after iv injection from skeleton. The format is functional. The essentials:
as §3

Assay [21] concerns Mus musculus. Briefly: Removal of [238Pu] (i.v.) from mice by ligand injected 30 uM/kg orally at 3 min normally fed after iv injection from kidneys. The format is functional, Kidney. The gist of the method: as §1
Assay [22] has as its system Mus musculus. The experiment in a line: Removal of [238Pu] (i.v.) from mice by ligand injected 30 uM/kg orally at 3 min normally fed after iv injection from whole body. The format is functional. The gist of the method: as §1
Assay [23] has as its system Mus musculus. Briefly: Removal of [238Pu] (i.v.) from mice by ligand injected 30 uM/Kg intraperitoneally at 1 hr from urine excretia. In kind it is functional. The gist of the method:
as §4

Assay [24] concerns Mus musculus. Briefly: Removal of [238Pu] (i.v.) from mice by ligand injected 30 uM/Kg intraperitoneally at 1 hr from soft tissue. In kind it is functional. The essentials:
as §4

For assay [25], the system named is Mus musculus. The experiment in a line: Removal of [238Pu] (i.v.) from mice by ligand injected 30 uM/Kg orally at 3 min fasted after iv injection from skeleton. In kind it is functional. The essentials:
as §3

The test system of assay [26] is Mus musculus. The experiment in a line: Removal of [238Pu] (i.v.) from mice by ligand injected 30 uM/Kg intraperitoneally at 1 hr from liver tissue. In kind it is functional. The gist of the method:
as §4

Assay [27] concerns Mus musculus. The experiment in a line: Removal of [238Pu] (i.v.) from mice by ligand injected 30 uM/Kg intraperitoneally at 1 hr from kidneys. The format is functional, Kidney. The essentials: as §4
Assay [28] relates to Mus musculus. The experiment in a line: Removal of [238Pu] (i.v.) from mice by ligand injected 30 uM/Kg intraperitoneally at 1 hr from skeleton. In kind it is functional. The gist of the method:
as §4

The test system of assay [29] is Mus musculus. Briefly: Removal of [238Pu] (i.v.) from mice by ligand injected 30 uM/Kg intraperitoneally at 1 hr from whole body. The format is functional. The essentials:
as §4

The subject of assay [30] is Mus musculus. Briefly: Removal of [238Pu] (i.v.) from mice by ligand injected 30 uM/Kg ip at 1 hr from feces and GI contents. In kind it is functional. The gist of the method:
as §5

In assay [31] the test system is Mus musculus. Briefly: Removal of [238Pu] (i.v.) from mice by ligand injected 30 uM/Kg orally at 3 min fasted after iv injection from soft tissue. The format is functional. The essentials: as §3
The subject of assay [32] is Mus musculus. Briefly: Removal of [238Pu] (i.v.) from mice by ligand injected 30 uM/Kg ip at 1 hr and orally at 3 min after iv injection from kidneys. The format is functional, Kidney. The gist of the method: as §2
In assay [33] the test system is Mus musculus. Briefly: Removal of [238Pu] (i.v.) from mice by ligand injected 30 uM/Kg orally at 3 min fasted after iv injection from feces and GI contents. In kind it is functional. The gist of the method: as §3
In assay [34] the test system is Mus musculus. The experiment in a line: Removal of [238Pu] (i.v.) from mice by ligand injected 30 uM/Kg orally at 3 min fasted after iv injection from liver tissue. In kind it is functional. The gist of the method:
as §3

For assay [35], the system named is Mus musculus. The experiment in a line: Removal of [238Pu] (i.v.) from mice by ligand injected 30 uM/Kg orally at 3 min fasted after iv injection from whole body. The format is functional. The gist of the method:
as §3

Assay [36] has as its system Mus musculus. Briefly: Removal of [238Pu] (i.v.) from mice by ligand injected 30 uM/Kg orally at 3 min fasted after iv injection from urine excretia. The format is functional. The essentials: as §3

As for `O=C(NCCCN(CCCCN(CCCNC(=O)c1cccc(=O)n1O)C(=O)c1cccc(=O)n1O)C(=O)c1cccc(=O)n1O)c1cccc(=O)n1O`, the ID in the assay with Mus musculus [1] was 8.8%; in the assay with Mus musculus [2] it was 0.1%; with Mus musculus [3], 5.9%; in the assay with Mus musculus [4], 11% and 4.2%; in the assay with Mus musculus [5] it was 51% and 60%; in the assay with Mus musculus [6], 8.9% and 5.4%. The ID with Mus musculus [7] was 0.2% and 0.1%; with Mus musculus [8], 1.5%; in the assay on Mus musculus [9], 1.6% and 0.8%; in the assay on Mus musculus [10], 57%; in the assay on Mus musculus [11] it was 24% and 14%; in the assay with Mus musculus [12], 8%. Further, the ID was 1.3% and 1.1% with Mus musculus [13]; 18% and 14% in the assay on Mus musculus [14]; 26% in the assay with Mus musculus [15]; 25% and 21% with Mus musculus [16]; 27% in the assay on Mus musculus [17]; 7.5% in the assay with Mus musculus [18]. Also, the ID in the assay with Mus musculus [19] was 57% and 65%; with Mus musculus [20] it was 12% and 8%; in the assay on Mus musculus [21], 0.2%; in the assay on Mus musculus [22], 16%.

Regarding `Cn1ccc(C(=O)NCCCN(CCCCN(CCCNC(=O)c2ccn(C)c(=O)c2O)C(=O)c2cccc(=O)n2O)C(=O)c2cccc(=O)n2O)c(O)c1=O`, the ID with Mus musculus [1] worked out at 7.4%; with Mus musculus [2] it was 0.09%; with Mus musculus [3], 2.4%; in the assay on Mus musculus [4], 2.2%; in the assay with Mus musculus [5] it was 61%; with Mus musculus [6], 11%. Also, the ID in the assay with Mus musculus [7] came out at 0.2%; with Mus musculus [8] it was 0.9%; in the assay with Mus musculus [9], 1%; in the assay on Mus musculus [10], 58%; with Mus musculus [11], 11%; in the assay on Mus musculus [12], 9.1%. For the same molecule, the ID in the assay on Mus musculus [13] amounted to 0.8%; with Mus musculus [14], 22%; in the assay on Mus musculus [15], 28%; in the assay on Mus musculus [16], 27%; in the assay on Mus musculus [17] it was 31%; in the assay with Mus musculus [19], 51%. Moreover, the ID stood at 7.8% with Mus musculus [20], 0.1% with Mus musculus [21] and 11% with Mus musculus [22].

For the molecule `O=C([O-])CN(CCN(CC(=O)[O-])CC(=O)[O-])CCN(CC(=O)[O-])CC(=O)[O-].[Ca+2].[Na+].[Na+].[Na+]` [PENTETATE CALCIUM TRISODIUM], the ID with Mus musculus [23] is 55%; with Mus musculus [24], 2.9%; in the assay with Mus musculus [25], 40%; with Mus musculus [26], 19%; in the assay on Mus musculus [27], 1.2%; in the assay with Mus musculus [28] it was 14%. The ID in the assay with Mus musculus [29] amounted to 37%; in the assay with Mus musculus [30], 8.4%; with Mus musculus [31], 5.1%; with Mus musculus [32] it was 0.7%; with Mus musculus [33], 6.5%; in the assay on Mus musculus [34], 33%. The ID with Mus musculus [35] is 79%; in the assay on Mus musculus [36], 15%.
